Most compounds without a hit are left out; they make up all but 2% or so of the library.
ZTA DNA inh: blocks Epstein-Barr virus ZTA, an EBNA-1 counter-screen. P03206. ZTA-DNA binding, fluorescence polarization. inhibition, % at 11 µM. hit rate 0.15% among 320,000. AID 2234; in the data active = inhibition above about 33%
Target sequence (P03206 whole entry, looked up): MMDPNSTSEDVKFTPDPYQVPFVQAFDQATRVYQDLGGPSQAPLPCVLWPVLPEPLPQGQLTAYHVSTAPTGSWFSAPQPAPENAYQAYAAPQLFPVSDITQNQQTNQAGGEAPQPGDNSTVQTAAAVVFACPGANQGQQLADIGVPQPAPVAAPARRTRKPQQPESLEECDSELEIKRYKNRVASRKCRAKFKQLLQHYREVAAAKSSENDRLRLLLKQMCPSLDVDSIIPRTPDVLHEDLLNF
FID counter: fluorescent intercalator displacement, NS3 helicase counter-screen. hit rate 0.17% among 290,000. inhibition, % at 7.9 µM. DNA fluorescent intercalator displacement, fluorescence; in the data active = inhibition above about 37%;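 note: 0% = vehicle and 100% = reference compound; higher means more ethidium bromide displaced from hairpin DNA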
HCV NS3 hel inh: inhibitors of Hepatitis C virus NS3 helicase. NS3 helicase DNA unwinding, Cy5 molecular beacon fluorescence. hit rate 0.56% among 290,000. inhibition, % at 10.9 µM;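 active = inhibition above the mean of all tested compounds plus 3 SD, set per campaign, cut at about 35% in these data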;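 note: 0% = DMSO wells and 100% = thioflavine S control wells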
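System: Hepatitis C virus NS3 helicase domain fragment enzyme | Reagent: Annealed dual-labelled DNA beacon duplex, ATP-started | Compound dosing: 10.9 µM single point, 0.8% DMSO | Incubation: 1 h reaction at 25 °C, ATP-initiated | Technique: Cy5 fluorescence | Evaluation: Percent inhibition from t60/t0 fluorescence ratio | Benchmarks: Low DMSO, high thioflavine S at 110 µM | Replication: Singlicate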
EBNA-1 inh: blocks EBNA-1 binding to DNA. EBNA-1 DNA binding, fluorescence polarization. hit rate 0.34% among 300,000. inhibition, % at 14.8 µM; in the data active = inhibition above about 28%
GPR7 antag: antagonists of human GPR7 (neuropeptides B/W receptor 1) | hit rate 1.1% among 290,000 | AID 1861 | GPR7-expressing cells, fluorescence antagonist assay | inhibition, % at 4.4 µM | P48145; in the data active = inhibition above about 16%, passing the limit was not always enough;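 note: cells stimulated with the agonist NPW; 0% = agonist with vehicle and 100% = vehicle without agonist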
Target sequence (P48145 whole entry, looked up): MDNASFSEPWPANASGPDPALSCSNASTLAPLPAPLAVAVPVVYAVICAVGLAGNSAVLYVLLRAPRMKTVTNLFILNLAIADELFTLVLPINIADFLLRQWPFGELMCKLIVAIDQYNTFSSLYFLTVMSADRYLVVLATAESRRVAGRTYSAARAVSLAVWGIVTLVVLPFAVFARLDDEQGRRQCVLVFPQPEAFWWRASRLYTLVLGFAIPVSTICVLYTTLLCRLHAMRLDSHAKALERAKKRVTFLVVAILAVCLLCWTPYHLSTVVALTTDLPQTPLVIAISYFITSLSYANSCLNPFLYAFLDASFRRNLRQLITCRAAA
GPR7 antag conf: confirmation of human GPR7 antagonists; shares compounds with GPR7 antag; GPR7-expressing cells, calcium fluorescence antagonist mode; inhibition, % at 4.4 µM; hit rate 52% among 2,400; AID 1952; in the data active = inhibition above about 24%;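 note: stimulated with the GPR7 agonist NPW; 0% = agonist plus vehicle and 100% = vehicle alone without agonist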
MCHR1 antagonist: antagonizes human MCHR1, a GPR7 antagonist counter-screen | MCHR1-expressing cells, fluorescence antagonist assay | shares compounds with GPR7 antag | hit rate 62% among 2,400 | inhibition, % at 4.4 µM; in the data active = inhibition above about 22%;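 note: 0% = vehicle with agonist and 100% = vehicle without agonist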
The depositor's hits bear a star; i = inactive; . = not tested or not shown.

SMILES	ZTA DNA inh	FID counter	HCV NS3 hel inh	EBNA-1 inh	GPR7 antag	GPR7 antag conf	MCHR1 antagonist
Fc1ccc2c(c1)nnn2C1CCN(Cc2nnnn2C2CCCCC2)CC1	12.6	-15.1	-2.7	2.5	26.6*	12.5	4.9
CC(C(=O)c1c[nH]c2ccccc12)N1CCc2ccccc2C1 (configuration not stated)	-20.1	13.8	-15.5	6.7	22.0*	13.7	16.8
O=C(Nc1nccs1)C(Cl)(Cl)Cl	-19.4	1.1	2.2	-6.8	-11.4	.	.
CCn1cc(C=C2C(=O)N(C)C(=O)N(C)C2=O)c2ccccc21	-4.4	-8.7	0.3	-0.9	31.6*	-8.1	8.7
Cc1ccc(OCC(=O)N2CCN(Cc3ccc([N+](=O)[O-])cc3)CC2)cc1	-0.6	-15.9	-3.0	-2.4	21.4*	28.0*	35.7*
CCOc1ccc2oc(C(=O)NN3C(C)CCCC3C)c(C)c2c1 (configuration not stated)	2.4	-22.0	-23.8	2.8	-10.2	.	.
O=C(Nc1ccc(Cl)cc1)Nc1nccs1	5.2	0.7	2.0	5.8	30.0*	27.9*	42.4*
CCN(CC)C(=O)c1ccc(NC(=O)CN2CCc3cc(OC)c(OC)cc3C2)cc1	-16.5	-25.0	7.6	13.7	-12.0	.	.
COc1cc(C)c(CNCCc2c[nH]c3ccccc23)cc1C	1.1	15.2	-17.5	-10.6	38.4*	21.9	55.5*
N#CCCn1cc(C(=O)Nc2ccc([N+](=O)[O-])cc2)c(-c2ccc3c(c2)OCCO3)n1	6.3	21.3	0.5	-2.9	25.0*	0.7	12.8
COC(=O)C(O)(c1ccc(NC(=S)NC(=O)c2ccc(Cl)cc2Cl)cc1)C(F)(F)F (configuration not stated)	14.2	-16.8	4.2	7.8	32.8*	56.2*	60.5*
COc1ccccc1CC(=O)N1CCN(CCc2ccccc2)CC1	-9.7	-10.6	6.4	-13.9	13.9	.	.
CCOc1ccc(N=Cc2c(O)n(-c3ccc(C)c(C)c3)c(=O)[nH]c2=O)cc1	-11.7	-7.2	4.2	-9.8	2.1	.	.
CCOC(=O)C(O)(c1ccc(NC(=O)Oc2ccccc2)cc1)C(F)(F)F (configuration not stated)	-8.0	-1.1	-0.4	7.1	-1.9	.	.
CCC1(CC)C(=O)NC(=NCCc2c[nH]c3ccccc23)NC1=O	1.4	8.2	11.4	-3.5	27.8*	-3.2	7.4
CCOC(=O)C1CCCN(c2ccc([N+](=O)[O-])c3nonc23)C1 (configuration not stated)	.	-192.6	-8.1	.	44.9*	42.5*	68.0*
Cc1nn(C)c(C)c1P(=S)(c1c(C)nn(C)c1C)N(C)C	0.5	-10.6	-5.8	6.7	25.9*	-11.1	-3.5
CCN1C[C@@]2(COC)C3[C@@H](OC)[C@H]4[C@@H]1[C@@]3(C1C[C@H]3[C@H](OC(C)=O)C1[C@]4(OC(C)=O)C[C@H]3OC)[C@@H](OC)C[C@H]2OC(C)=O (some centres not stated)	9.9	.	.	9.3	.	.	.
OCC(Cl)CCl (configuration not stated)	6.9	.	.	.	.	.	.
CCN1/C(=C\C=C\C2=[N+](CC)c3ccccc3C2(C)C)C(C)(C)c2ccccc21	9.1	i	-27.9	1.8	98.2*	102.7*	105.5*
CCC(=O)c1cn(Cc2ccc(C#N)cc2)c2ccccc12	0.0	-11.0	6.6	-4.5	27.4*	14.1	14.6
CCOc1ccc(N=Cc2c(O)n(-c3cc(C)cc(C)c3)c(=O)[nH]c2=O)cc1	-0.3	-7.3	19.5	-2.8	24.1*	-4.2	6.9
CNC(C)Cc1ccccc1Sc1ccc(O)cc1 (configuration not stated)	8.0	32.2	-35.1	1.1	29.9*	30.1*	30.1*
C1CC2OC2CC1C1CO1 (configuration not stated)	-21.9	.	.	.	.	.	.
CN1CC=C(c2c[nH]c3ccccc23)CC1	-12.1	1.3	15.4	5.0	-10.4	.	.
SMILES	ZTA DNA inh	FID counter	HCV NS3 hel inh	EBNA-1 inh	GPR7 antag	GPR7 antag conf	MCHR1 antagonist
CCOC(=O)C(O)(c1ccc(NC(=S)NC(=O)c2ccc(Cl)cc2Cl)cc1)C(F)(F)F (configuration not stated)	-1.0	-19.6	-3.8	4.7	59.7*	85.6*	93.3*
CCOc1cc2c(cc1OCC)-n1cccc1C(c1ccc(C)cc1C)NC2 (configuration not stated)	-19.2	18.7	-63.8	0.7	37.9*	19.4	23.1*
CCOc1ccc(-c2cc(C)[n+](CCc3ccc(OC)c(OC)c3)c(-c3ccc(OCC)cc3)c2)cc1	.	30.4	-77.5	.	54.2*	65.9*	61.4*
O=C(C1CCC(=O)N1Cc1ccccc1Cl)N1CCC2(CC1)OCCO2 (configuration not stated)	-3.1	-3.7	5.3	3.3	-0.1	.	.
Cc1cccc(OCC(=O)N2CCN(Cc3ccc([N+](=O)[O-])cc3)CC2)c1	8.3	-8.3	-5.5	11.4	13.3	.	.
COC(=O)C1=C(N)Oc2c(c(=O)oc3ccccc23)C1c1cccnc1 (configuration not stated)	3.4	-16.1	19.0	2.3	-1.4	.	.
NCCc1c[nH]c2ccccc12	5.7	2.5	-2.8	-9.8	-5.4	.	.
COC(=O)C1=C(c2cc3ccccc3s2)C[C@@H]2CC[C@H]1N2C(=O)NCc1ccco1	2.6	.	.	-0.8	.	.	.
CCCCOc1ccc(CCN)cc1Cl	1.4	20.7	-41.6	17.8	28.9*	25.6*	30.5*
CC(=O)OC1CC[C@]2(C#N)[C@H]3CC[C@]4(C)[C@H](C5C=CC(=O)O5)CCC4(O)C3CCC2(O)C1 (some centres not stated)	-15.3	-16.4	-3.2	2.6	3.4	.	.
Cc1ccc2c(c1)C(c1ccccc1)=NCC(=O)N2C	1.6	.	.	-4.6	.	.	.
CCCc1nc2ccc(Br)cc2c(=O)n1-c1ccc([N+](=O)[O-])c(C(F)(F)F)c1	-3.4	0.6	4.7	-2.0	-4.6	.	.
CCc1ccccc1NC(=O)CNC1CCCCC1	-3.8	9.7	6.0	0.9	25.3*	-0.3	6.6
CCOC(=O)C(O)(c1ccc(NC(=S)NC(=O)c2ccc(Cl)cc2Cl)c(C)c1)C(F)(F)F (configuration not stated)	-7.5	-19.8	2.3	-12.4	88.4*	93.3*	97.0*
COC(=O)C(O)(c1ccc(NC(=S)NC(=O)c2ccc(Cl)cc2Cl)c(C)c1)C(F)(F)F (configuration not stated)	-0.2	-22.8	-7.5	-5.4	8.1	.	.
O=C(CCCc1ccccc1)NCCc1cnc[nH]1	-10.9	0.5	-12.1	5.4	7.9	.	.
Cc1ccc2ccccc2c1NC(=O)CNC1CCCCC1	-5.1	-0.3	-0.6	-4.8	7.7	.	.
CCOc1cc2c(cc1OCC)-n1cccc1C(c1cccc(F)c1)NC2 (configuration not stated)	10.7	8.5	-43.2	6.0	4.6	.	.
Oc1c(Br)cc(Br)cc1Oc1ccc(Br)cc1Br	15.8	0.0	28.2	10.9	-8.0	.	.

Assay outcomes deposited in PubChem BioAssay by The Scripps Research Institute Molecular Screening Center.
